{
  "source": "ChEMBL document CHEMBL1629563",
  "about": "“Pharmacokinetic and safety evaluation of BILR 355, a second-generation nonnucleoside reverse transcriptase inhibitor, in healthy volunteers” (Antimicrob Agents Chemother, 2008)",
  "key": {"[1]": {"test": "Tmax in healthy human at 25 mg, po administered as single dose coadministered with 100 mg of ritonavir", "format": "ADME, organism-based", "settings": "in vivo"}, "[2]": {"test": "Half life in healthy human at 5 mg, po administered as single dose", "format": "ADME, organism-based", "settings": "in vivo"}, "[3]": {"test": "Apparent volume of distribution in terminal phase in healthy human at 87.5 mg, po administered as single dose coadministered with 100 mg of ritonavir", "format": "ADME, organism-based", "settings": "in vivo, read-out: Vz/F", "procedure,_shortened": "(§1)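 Healthy male volunteers, fasted overnight, got one oral dose of BILR 355 in PEG solution with 200 ml water. Ritonavir 100 mg was given 10 h before and again with the dose. Plasma was sampled (EDTA) from predose to 144 h and assayed by validated LC-MS/MS. Cmax and Vz/F came from noncompartmental analysis. Vss/F = CL/F·(MRTp.o. − 1/Ka), with Ka from compartmental modelling.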"}, "[4]": {"test_system": "Homo sapiens", "test": "Toxicity in healthy human assessed as occurrence of diarrhea at 5 mg, po administered as single dose coadministered with 100 mg of ritonavir", "format": "organism-based", "settings": "in vivo"}, "[5]": {"test": "Tmax in healthy human at 50 mg, po administered as single dose", "format": "ADME, organism-based", "settings": "in vivo"}, "[6]": {"test": "Half life in high fat fed healthy human at 50 mg, po administered as single dose coadministered with 100 mg of ritonavir", "format": "ADME, organism-based", "settings": "in vivo"}, "[7]": {"test": "Apparent volume of distribution in terminal phase in healthy human at 12.5 mg, po administered as single dose", "format": "ADME, organism-based", "settings": "in vivo, read-out: Vz/F", "procedure,_shortened": "(§2)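 Single fasting oral dose of BILR 355 in PEG solution with 200 ml tap water, given to healthy males. Standard breakfast came 60-90 min after the dose. EDTA plasma was sampled predose to 144 h, stored below −18°C and assayed by LC-MS/MS after protein precipitation. Noncompartmental analysis gave Vz/F. Vss/F = CL/F·(MRTp.o. − 1/Ka), with Ka from compartmental modelling.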"}, "[8]": {"test": "AUC (0 to last) in healthy human at 50 mg, po administered as single dose coadministered with 100 mg of ritonavir", "format": "ADME, organism-based", "parameters": "dose 50 mg, time 0 - last, route oral", "settings": "plasma", "procedure,_shortened": "(§3)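 Healthy male volunteers, fasted. Ritonavir 100 mg given 10 h before and again together with single oral BILR 355 in PEG solution. EDTA plasma sampled predose to 144 h. LC-MS/MS assay after protein precipitation. Noncompartmental analysis, AUC by linear up/log down trapezoidal rule; Vss = CL/F·(MRTp.o. − 1/Ka).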"}, "[9]": {"test": "AUC (0 to infinity) in healthy human at 25 mg, po administered as single dose coadministered with 100 mg of ritonavir", "format": "ADME, organism-based", "parameters": "dose 25 mg, route oral, time infinity", "settings": "plasma", "procedure,_shortened": "as §3"}, "[10]": {"test_system": "Homo sapiens", "test": "Toxicity in healthy human assessed as occurrence of constipation at 1 mg, po administered as single dose relative to control", "format": "organism-based", "settings": "in vivo"}, "[11]": {"test_system": "Homo sapiens", "test": "Toxicity in healthy human assessed as occurrence of vomiting at 12.5 mg, po administered as single dose relative to control", "format": "organism-based", "settings": "in vivo"}, "[12]": {"test": "Half life in healthy human at 37.5 mg, po administered as single dose coadministered with 100 mg of ritonavir", "format": "ADME, organism-based", "settings": "in vivo"}, "[13]": {"test_system": "Homo sapiens", "test": "Toxicity in healthy human assessed as occurrence of frequent bowel movements at 75 mg, po administered as single dose relative to control", "format": "organism-based", "settings": "in vivo"}, "[14]": {"test": "Drug excretion in healthy human urine assessed as unchanged drug at 5 mg, po administered as single dose coadministered with 100 mg of ritonavir by high-pressure liquid chromatography-tandem mass spectrometry/mass spectrometry method", "format": "ADME, organism-based", "settings": "read-out: Drug uptake", "procedure,_shortened": "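Ritonavir 100 mg was given 10 h before and with one oral dose of BILR 355 in PEG solution. Urine was collected by weight as predose blank, then 0-6, 6-24 and 24-72 h, stored at −20°C and assayed by LC-MS/MS. fe = unchanged drug excreted (Ae) as a percentage of dose. Line 50: high-fat breakfast 30 min before dosing.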"}, "[15]": {"test": "Renal clearance in healthy human at 12.5 mg, po administered as single dose coadministered with 100 mg of ritonavir by high-pressure liquid chromatography-tandem mass spectrometry/mass spectrometry method", "format": "ADME, organism-based, Kidney", "settings": "in vivo, read-out: CL_renal (converted)"}, "[16]": {"test": "Apparent volume of distribution in terminal phase in healthy human at 50 mg, po administered as single dose", "format": "ADME, organism-based", "settings": "in vivo, read-out: Vz/F", "procedure,_shortened": "as §2"}, "[17]": {"test_system": "Homo sapiens", "test": "Ratio of AUC (0 to infinity) in human at 25 mg, po in presence of 100 mg of ritonavir to AUC (0 to infinity) in human at 25 mg, po", "format": "ADME, organism-based", "settings": "in vivo"}, "[18]": {"test": "AUC (0 to last) in healthy human at 100 mg, po administered as single dose", "format": "ADME, organism-based", "parameters": "dose 100 mg, time 0 - last, route oral", "settings": "plasma", "procedure,_shortened": "(§4)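 Healthy male volunteers, six active plus two placebo per dose group, single oral dose in PEG solution with 200 ml water after overnight fast; breakfast 60 to 90 min post-dose. EDTA plasma sampled predose to 144 h. Assayed by validated LC-MS/MS after protein precipitation. Noncompartmental analysis, AUC by linear up/log down trapezoidal rule; Vss = CL/F·(MRTp.o. − 1/Ka).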"}, "[19]": {"test": "AUC (0 to infinity) in healthy human at 12.5 mg, po administered as single dose", "format": "ADME, organism-based", "parameters": "dose 12.5 mg, route oral, time infinity", "settings": "plasma", "procedure,_shortened": "as §4"}, "[20]": {"test_system": "Homo sapiens", "test": "Toxicity in healthy human assessed as occurrence of fatigue at 25 mg, po administered as single dose relative to control", "format": "organism-based", "settings": "in vivo"}, "[21]": {"test_system": "Homo sapiens", "test": "Toxicity in healthy human assessed as occurrence of maculopapular rash at 12.5 mg, po administered as single dose coadministered with 100 mg of ritonavir", "format": "organism-based", "settings": "in vivo"}, "[22]": {"test_system": "Homo sapiens", "test": "Toxicity in high fat fed healthy human assessed as occurrence of maculopapular rash at 50 mg, po administered as single dose coadministered with 100 mg of ritonavir", "format": "organism-based", "settings": "in vivo"}, "[23]": {"test": "Apparent volume of distribution in terminal phase in healthy human at 5 mg, po administered as single dose", "format": "ADME, organism-based", "settings": "in vivo, read-out: Vz/F", "procedure,_shortened": "as §2"}, "[24]": {"test": "Apparent volume of distribution at steady state in healthy human at 75 mg, po administered as single dose coadministered with 100 mg of ritonavir", "format": "ADME, organism-based", "settings": "in vivo, read-out: Vss/F", "procedure,_shortened": "as §1"}, "[25]": {"test_system": "Homo sapiens", "test": "Toxicity in healthy human assessed as occurrence of fatigue at 62.5 mg, po administered as single dose coadministered with 100 mg of ritonavir", "format": "organism-based", "settings": "in vivo"}, "[26]": {"test": "Renal clearance in healthy human at 12.5 mg, po administered as single dose by high-pressure liquid chromatography-tandem mass spectrometry/mass spectrometry method", "format": "ADME, organism-based, Kidney", "settings": "in vivo, read-out: CL_renal (converted)"}, "[27]": {"test": "Drug excretion in healthy human urine assessed as unchanged drug at 5 mg, po administered as single dose by high-pressure liquid chromatography-tandem mass spectrometry/mass spectrometry method", "format": "ADME, organism-based", "settings": "read-out: Drug uptake", "procedure,_shortened": "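Urine was collected by weight after one oral dose of BILR 355 in PEG solution in fasted healthy males. Intervals were predose blank, 0-6, 6-24 and 24-72 h, with the bladder voided before each. Aliquots were stored at −20°C and assayed by LC-MS/MS. fe = amount of unchanged drug excreted (Ae) as a percentage of the administered dose.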"}, "[28]": {"test_system": "Homo sapiens", "test": "Toxicity in healthy human assessed as occurrence of constipation at 25 mg, po administered as single dose relative to control", "format": "organism-based", "settings": "in vivo"}, "[29]": {"test_system": "Homo sapiens", "test": "Ratio of half life in human at 12.5 mg, po in presence of 100 mg of ritonavir to half life in human at 12.5 mg, po", "format": "ADME, organism-based", "settings": "in vivo"}, "[30]": {"test_system": "Homo sapiens", "test": "Toxicity in healthy human assessed as occurrence of increase in alanine aminotransferase level at 12.5 mg, po administered as single dose relative to control", "format": "organism-based", "settings": "in vivo"}},
  "data": [
    {"smiles": "CCN1c2ncc(CCOc3cc[n+]([O-])c4ccccc34)cc2C(=O)N(C)c2cccnc21", "note": "[BILR 355]", "values": [
      {"measurement": "Tmax", "setting": "[1]", "result": 1.75, "unit": "h"},
      {"measurement": "half-life", "setting": "[2]", "result": 5.02, "unit": "h"},
      {"measurement": "Vd/F", "setting": "[3]", "result": 114, "unit": "L"},
      {"measurement": "Activity", "setting": "[4]", "result": 0, "unit": "%"},
      {"measurement": "Tmax", "setting": "[5]", "result": 0.667, "unit": "h"},
      {"measurement": "half-life", "setting": "[6]", "result": 11, "unit": "h"},
      {"measurement": "Vd/F", "setting": "[7]", "result": 1430, "unit": "L"},
      {"measurement": "AUC(0-t)", "setting": "[8]", "result": 6540, "unit": "ng·h/mL"},
      {"measurement": "AUC(0-inf)", "setting": "[9]", "result": 4340, "unit": "ng·h/mL"},
      {"measurement": "Activity", "setting": "[10]", "result": 0, "unit": "%"},
      {"measurement": "Activity", "setting": "[11]", "result": 0, "unit": "%"},
      {"measurement": "half-life", "setting": "[12]", "result": 11, "unit": "h"},
      {"measurement": "Activity", "setting": "[13]", "result": 16.7, "unit": "%"},
      {"measurement": "dose excreted", "setting": "[14]", "result": 4.78, "unit": "%"},
      {"measurement": "CL renal", "setting": "[15]", "result": 7.3, "unit": "mL/min"},
      {"measurement": "Vd/F", "setting": "[16]", "result": 460, "unit": "L"},
      {"measurement": "Ratio", "setting": "[17]", "result": 31.1},
      {"measurement": "AUC(0-t)", "setting": "[18]", "result": 1300, "unit": "ng·h/mL"},
      {"measurement": "AUC(0-inf)", "setting": "[19]", "result": 71.8, "unit": "ng·h/mL"},
      {"measurement": "Activity", "setting": "[20]", "result": 0, "unit": "%"},
      {"measurement": "Activity", "setting": "[21]", "result": 0, "unit": "%"},
      {"measurement": "Activity", "setting": "[22]", "result": 0, "unit": "%"},
      {"measurement": "Vd/F", "setting": "[23]", "result": 956, "unit": "L"},
      {"measurement": "Vd/F", "setting": "[24]", "result": 105, "unit": "L"},
      {"measurement": "Activity", "setting": "[25]", "result": 0, "unit": "%"},
      {"measurement": "CL renal", "setting": "[26]", "result": 6.85, "unit": "mL/min"},
      {"measurement": "dose excreted", "setting": "[27]", "result": 0.172, "unit": "%"},
      {"measurement": "Activity", "setting": "[28]", "result": 16.7, "unit": "%"},
      {"measurement": "Ratio", "setting": "[29]", "result": 3.9},
      {"measurement": "Activity", "setting": "[30]", "result": 0, "unit": "%"}
    ]}
  ]
}
